Screening results (PubChem BioAssay)
The list is not random: actives were taken first. Their share in the collection is about 3.5%.
MrgX1 antagonist – antagonists of human MrgX1 receptor. AID 588676. hit rate 1.3% among 310,000. MRGX1-HEK293 calcium flux, Fluo-4, BAM8-22 antagonism; hits give low values. B-score at 10 µM. Q96LB2;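 active means calcium-response B-score plate-corrected more than 3 library SD below zero, starting fluorescence within 5 deviations, no agonist response on first addition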;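 further: peak minus trough fluorescence over baseline after final BAM8-22 challenge near maximal dose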
Target sequence (Q96LB2 whole entry, looked up): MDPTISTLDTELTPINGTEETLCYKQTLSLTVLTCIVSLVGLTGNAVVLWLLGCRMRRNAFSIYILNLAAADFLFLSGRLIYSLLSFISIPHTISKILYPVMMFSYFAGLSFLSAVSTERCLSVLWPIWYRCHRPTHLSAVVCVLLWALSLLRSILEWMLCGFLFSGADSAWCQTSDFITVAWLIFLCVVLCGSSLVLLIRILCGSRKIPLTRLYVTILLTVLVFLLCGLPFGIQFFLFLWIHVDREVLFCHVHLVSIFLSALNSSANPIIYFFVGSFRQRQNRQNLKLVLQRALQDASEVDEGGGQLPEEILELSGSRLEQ
MrgX1 PAM – human MrgX1 positive allosteric modulation, primary screen; B-score at 10 µM; hit rate 0.63% among 310,000; AID 588675; MrgX1-HEK293, Fluo-4 calcium flux, FDSS; hits give high values;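 active means plate-corrected calcium response at least 3 library SD above typical, normal starting fluorescence, not activating the receptor alone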;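 further: compound read alongside a low EC10 to EC30 dose of BAM8-22 agonist; peak minus trough fluorescence over baseline measured at the second addition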
RGS4 block – inhibitors of human RGS4; hit rate 0.45% among 310,000; B-score at 10 µM; HEK293 M3R/RGS4 inducible, Fluo-4 calcium flux; hits give high values; triggered by carbachol at its EC20; P49798;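 active means B-score, a plate-corrected calcium signal, over three deviations above library mean, with baseline fluorescence within five deviations of library mean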;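 further: RGS4 expression induced by doxycycline in cells with stable M3 receptor; B-score is computed from the integrated fluorescence ratio over baseline after carbachol; higher B-score means a larger calcium signal and so more RGS4 inhibition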
Target sequence (P49798 whole entry, looked up): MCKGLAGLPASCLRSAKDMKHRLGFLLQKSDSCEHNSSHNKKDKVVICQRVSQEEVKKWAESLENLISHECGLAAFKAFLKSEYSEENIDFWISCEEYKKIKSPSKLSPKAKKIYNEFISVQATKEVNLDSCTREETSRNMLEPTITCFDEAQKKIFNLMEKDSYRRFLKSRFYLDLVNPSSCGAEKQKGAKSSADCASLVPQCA
RGS4 pot – RGS4 potentiation or activation. HEK293 M3R/inducible RGS4, carbachol calcium flux Fluo4; hits give low values. B-score at 10 µM. hit rate 0.92% among 310,000. AID 463111;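 active means B-score of the integrated calcium signal more than 4 SD below the library mean, with starting fluorescence not abnormally high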;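 further: negative B-score means reduced calcium response which marks RGS4 activation or potentiation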
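System – HEK293 FlpIn-TREx cells, stable M3R, doxycycline-inducible RGS4 · Reagent – ECmax carbachol challenge · Times – compound preincubation 20 min at room temperature before agonist · Technique – Fluo4 fluorescence kinetic imaging of calcium · Measure – B score of integrated Fluo4 ratio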
MrgX1 agonist – human MrgX1 receptor agonism, primary screen; MrgX1-HEK293 cells, Fluo-4 calcium fluorescence, agonist mode; hits give high values; hit rate 0.44% among 310,000; B-score at 10 µM; Q96LB2; AID 588627;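 active means calcium response B-score plate-corrected fluorescence ratio at least 3 library SD, with starting fluorescence B-score inside 5 SD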
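Material: HEK293 cells stably expressing human MrgX1 receptor | Quantity: 15,000 cells per well | Times: Cells plated overnight, dye loaded 0.5 h 37 °C, 0.5 h room temperature | Measured by: Kinetic Fluo-4 NW fluorescence of intracellular calcium | Control set: Positive and negative controls per plate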
RGS4 inh valid – RGS4 inhibitor validation. hit rate 65% among 1,700. AID 492999. calcium response, % at 10 µM. shares compounds with RGS4 block. HEK293 M3R/RGS4, carbachol calcium Fluo-4 fluorescence; carbachol added at its EC20; 0 = buffer wells, 100 = carbachol control;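 active means duplicate-averaged calcium response above the buffer-only control mean plus 5 SD of those controls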;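 further: integrated fluorescence ratio F max minus min over baseline F0; higher response in RGS4-induced cells means RGS4 inhibition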
RGS4 uninduced – non-induced cell nonspecific activity of RGS4 inhibitors | AID 493000 | HEK293 M3R non-induced, carbachol calcium Fluo-4; submaximal (EC20) carbachol stimulus; buffer wells 0%, carbachol control wells 100% | activity (percent), % at 10 µM | hit rate 20% among 1,900 | shares compounds with RGS4 block; call rule not given here;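 further: RGS4 induction absent so cells express M3R without RGS4; higher means more calcium signal and flags a non-specific hit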
M3R basal Ca ctr – second RGS4 inhibitor counter-screen in uninduced cells lacking carbachol; HEK293 M3R/RGS4 non-induced, Fluo-4 calcium, no carbachol; normalised: buffer wells 0%, carbachol wells 100%; hit rate 22% among 1,900; calcium response (agonist-mode artifact), % at 10 µM; shares compounds with RGS4 block;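 active means duplicate-averaged calcium rise in uninduced cells above buffer wells' mean plus 5 SD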
Numbers stand for hits; 0 = inactive; - = no result shown.

SMILES | MrgX1 antagonist | MrgX1 PAM | RGS4 block | RGS4 pot | MrgX1 agonist | RGS4 inh valid | RGS4 uninduced | M3R basal Ca ctr
CCOC(=O)c1c(-c2ccc(C)o2)csc1NC(=O)CSc1nnnn1-c1ccccc1 | 0 | 0 | 9.86 | 0 | 0 | 0 | 0 | 0
O=C(/C=C/c1ccc([N+](=O)[O-])cc1)c1cccs1 | 0 | 0 | 11.9 | 0 | 0 | 8.0% | 37.5% | 0
Cc1c(C(=O)N(C)C2CCCCC2)sc2ncnc(N3CCN(c4ccccc4F)CC3)c12 | 0 | 0 | 0 | 0 | 0 | - | - | -
CCOC(=O)C1=C(CS(=O)(=O)c2ccc(C)cc2)NC(=O)NC1c1ccc(O)c(OC)c1 (stereo not given) | 0 | 0 | 0 | 0 | 0 | - | - | -
O=S(=O)(Nc1nccs1)c1ccc(NCc2cc(Br)cc(Br)c2O)cc1 | 0 | 0 | 7.78 | 0 | 0 | 6.0% | 44.5% | 0
CCN(CC)C(=O)CSc1nc2c(sc(=S)n2-c2ccccc2)c(=O)n1-c1ccc(OC)c(OC)c1 | 0 | 0 | 0 | 0 | 0 | - | - | -
C=CCNC(=O)NC(=O)COC(=O)c1nc2nccc(C)n2n1 | 0 | 0 | 4.68 | 0 | 0 | 0 | 0 | 0
CCOc1ccc(N/C(=N/c2nc(C)cc(C)n2)NC(C)=O)cc1 | 0 | 0 | 0 | 0 | 0 | - | - | -
Cc1cccc(N2C(=O)/C(=C\c3ccc(C(=O)O)cc3)c3ccccc3C2=O)c1 | 0 | 0 | 10.3 | 0 | 0 | 37.5% | 0 | 0
Cc1ccc2c(c1)c1c(n2C)C(C(N)=O)CCC1 (stereo not given) | 0 | 0 | 0 | 0 | 0 | - | - | -
N#CCc1nn(-c2ccccc2)c2ncnc(N)c12 | 0 | 0 | 0 | 0 | 0 | - | - | -
COc1ccc(CNC(=O)CCNS(=O)(=O)c2ccc(C)cc2)cc1 | 0 | 0 | 0 | 0 | 0 | 0 | 0 | 0
COc1ccc(S(=O)(=O)N2CCN(c3ccc4nnc(-c5ccc(F)cc5)n4n3)CC2)cc1 | 0 | 0 | 0 | 0 | 0 | - | 32% | 0
O=C(Oc1cccc2cccnc12)c1ccc(N2C(=O)C3C4CCC(C4)C3C2=O)cc1 (stereo not given) | 0 | 0 | 0 | 0 | 0 | - | 0 | 7.0%
COC(=O)c1ccc(C)c(NC(=O)CCNC(=O)c2ccc([N+](=O)[O-])cc2)c1 | 0 | 0 | 0 | 0 | 0 | - | - | -
Cn1c(=O)[nH]c(=O)c2c1nc(N1CCCCCC1)n2CCOc1ccccc1 | 0 | 0 | 0 | 0 | 0 | - | - | -
O=C(COc1ccccc1[N+](=O)[O-])NCCC1=CCCCC1 | 0 | 0 | 0 | 0 | 0 | - | - | -
CC(=O)N1CCN(c2ccc(NC(=O)c3ccc([N+](=O)[O-])cc3Cl)cc2)CC1 | 0 | 0 | 0 | 0 | 0 | - | - | -
CCOC(=O)N1CCc2c(sc3nc4n(c(=O)c23)N=C(c2ccc(OC)cc2)CS4)C1 | 0 | 0 | 0 | 0 | 0 | - | - | -
CCOCCCNC1=C(Cl)C(=O)c2ccccc2C1=O | 0 | 0 | 5.5 | 0 | 0 | 30% | 0 | 0
O=C(CSc1nc(-c2ccc(F)cc2)cc(C(F)(F)F)n1)NCc1ccco1 | 0 | 0 | 0 | 0 | 0 | - | - | -
COc1ccc(C(CC(=O)c2ccc(C)cc2)Nc2ccc([N+](=O)[O-])cc2)cc1 (stereo not given) | 0 | 0 | 0 | 0 | 0 | - | - | -
OCC1OC(n2cnc3c(NC4CCCC4)ncnc32)C(O)C1O (stereo not given) | 0 | 0 | 4.7 | 0 | 0 | 41% | 0 | 312%
Cc1ccc(-c2csc(NC(=O)c3ccco3)n2)cc1C | 0 | 0 | 24.9 | 0 | 0 | 56.0% | 34.5% | 0
CC(=O)OCCNc1cc(Sc2nc3ccccc3[nH]2)c2nonc2c1[N+](=O)[O-] | 0 | 0 | 15.5 | 0 | 0 | 6.5% | 0 | 0
Cc1noc(NS(=O)(=O)c2ccc(N/C=C\C(=O)c3ccc(Br)cc3)cc2)c1C | 0 | 0 | 6.7 | 0 | 0 | 14% | 0 | 0
CCOc1cnc(-c2ccc(Cl)cc2)o1 | 0 | 0 | 0 | 0 | 0 | - | - | -
